PMC7396739 (Drug Design, Development and Therapy, 2020)

Tests used:
[1] = Determination of saturated solubility of ASDs in distilled water; format: physicochemical; conditions: 37±0.5°C, 48 h, drug:Soluplus 1:10 w/w, Figure 5A
Method in brief: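 Solid dispersions were made by co-precipitation from anhydrous ethanol, freeze-drying from 2% ethanol (−40°C 8 h, then −45°C 24 h), or microwave (700 W, 10 min) with liquid-nitrogen quench. Products were ground and sieved (60 mesh). Excess material was shaken in 5 mL water, then filtered (0.45 µm). Concentration was measured by HPLC (C18, acetonitrile-water 84:16, 203 nm).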

[2] = Crystallization inhibition of excipients; format: physicochemical; conditions: after 5 min
Method in brief: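 Supersaturated stock (27 mg test compound in 5 mL 95% ethanol) added rapidly to 900 mL water, here with no excipient (control), at 37°C and 50 r/min. 5 mL samples were taken at 5–240 min and replaced with drug-free medium. Samples were filtered (0.22 µm) and assayed by HPLC (C18, acetonitrile-water 84:16, 1 mL/min, 203 nm). Run in triplicate.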

[3] = rats; cited from earlier work

solubility [1]: lower than the detection limit
concentration of Dio in dissolution medium without excipient [2]: lower than the detection limit
Structure (SMILES): C[C@@H]1CC[C@@]2(OC1)O[C@H]1C[C@H]3[C@@H]4CC=C5C[C@@H](O)CC[C@]5(C)[C@H]4CC[C@]3(C)[C@H]1[C@@H]2C [Dio, diosgenin]
absolute bioavailability [3]: about 7%
